Source: ChEMBL document CHEMBL1152253, “Inhibition of the CRM1-mediated nucleocytoplasmic transport by N-azolylacrylates: structure-activity relationship and mechanism of action” (Bioorg Med Chem, 2008)
Values after ≈ are worked out from the molar mass of the structure shown. Active and inactive are the calls of the source. No cut-off for these calls is given here.

Experiments:
[1] = target: Exportin-1 (Homo sapiens) (UniProt O14980); experiment: Inhibition of CRM1-mediated nucleocytoplasmic transport of RevM5 mutant in HEK293 cells assessed as RevM5-GFP nuclear localization at 10 ug/ml after 2 hrs by fluorescence microscopy; format: cell-based
Procedure, shortened: (§1)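 HEK 293T cells in 96-well trays were transfected with pRevM5-GFP by calcium phosphate, and compound was added one day later. RevM5-GFP distribution was scored by fluorescence microscopy 2 h after addition. Mainly nuclear localization was scored positive; cytoplasmic localization was scored negative.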

[2] = target: Exportin-1 (Homo sapiens) (UniProt O14980); experiment: Inhibition of CRM1-mediated nucleocytoplasmic transport of RevM5 mutant in HEK293 cells assessed as RevM5-GFP nuclear localization at 2 ug/ml after 2 hrs by fluorescence microscopy; format: cell-based; procedure, shortened: as §1
[3] = target: Exportin-1 (Homo sapiens) (UniProt O14980); experiment: Inhibition of CRM1-mediated nucleocytoplasmic transport of RevM5 mutant in HEK293 cells assessed as RevM5-GFP nuclear localization at 0.08 ug/ml after 2 hrs by fluorescence microscopy; format: cell-based; procedure, shortened: as §1
[4] = tested on: Human immunodeficiency virus 1; experiment: Antiviral activity against HIV1 NL4-3 infected in HEK293T cells assessed as inhibition of virion-associated p24 antigen production after 24 hrs by ELISA; format: functional, organism-based
Procedure, shortened: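 HEK 293T cells in DMEM with 10% heat-inactivated FCS were transfected with the HIV-1 molecular clone NL4-3 by calcium phosphate. Compounds were added at a range of concentrations. Virus-associated p24 antigen in the supernatant was measured by ELISA 24 h after compound addition.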

[5] = tested on: HeLa; experiment: Inhibition of Rev-BFP/CRM1Cys528Ser-EYFP mutant interaction in human HeLa cells assessed as Rev-BFP/CRM1Cys528Ser-EYFP nuclear colocalization at 25 nM after 2 hrs by fluorescence microscopy; format: cell-based
Procedure, shortened: (§2)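 HeLa cells were co-transfected with Rev-BFP and CRM1-EYFP constructs (wild type or Cys528 mutant). One day later cells were PBS-washed and treated with compound in complete DMEM. Live cells were imaged by confocal microscopy at 30, 120 and 180 min and at 24 h. BFP was excited by a multiphoton laser at 760 nm, with emission collected at 390–480 nm. Read-out was Rev-dependent nucleolar co-localization of CRM1-EYFP.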

[6] = tested on: HeLa; experiment: Inhibition of Rev-BFP/CRM1-EYFP interaction in human HeLa cells assessed as Rev-BFP/CRM1-EYFP nuclear colocalization by fluorescence microscopy; format: cell-based; procedure, shortened: as §2
[7] = target: Exportin-1 (Homo sapiens) (UniProt O14980); experiment: Inhibition of CRM1-mediated nucleocytoplasmic transport of RevM5 mutant in HEK293 cells assessed as RevM5-GFP nuclear localization at 0.4 ug/ml after 2 hrs by fluorescence microscopy; format: cell-based; procedure, shortened: as §1
[8] = Cytotoxicity against HIV1 3B infected human OM10.1 cells at 10 ug/mL after 48 hrs by MTT assay; format: cell-based
Procedure, shortened: (§3)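 Cytotoxicity was read by MTT viability staining on the same TNF-α-stimulated (1 ng/ml), twice-washed HIV-1(IIIB) chronically infected OM10.1 cultures (120,000 cells/well). Compound was present throughout the 48 h incubation at 37 °C.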

[9] = tested on: Human immunodeficiency virus 1; experiment: Antiviral activity against HIV1 3B infected in human OM10.1 cells assessed as inhibition of TNF-alpha-induced viral p24 production at 5 ug/mL after 48 hrs by ELISA; format: functional; design: scale not given: the % may be the effect or the level left
Procedure, shortened: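 OM10.1 cells chronically infected with HIV-1(IIIB), grown in RPMI 1640 with 10% FCS, were washed twice to remove cell-free virus and seeded at 120,000 cells/well with compound. Cultures were stimulated with 1 ng/ml TNF-α and incubated 48 h at 37 °C. Supernatant p24 was measured by ELISA.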

[10] = Cytotoxicity against HIV1 3B infected human OM10.1 cells at 20 ug/mL after 48 hrs by MTT assay; format: cell-based; procedure, shortened: as §3

Sequence of Exportin-1 (Homo sapiens) (O14980 whole entry): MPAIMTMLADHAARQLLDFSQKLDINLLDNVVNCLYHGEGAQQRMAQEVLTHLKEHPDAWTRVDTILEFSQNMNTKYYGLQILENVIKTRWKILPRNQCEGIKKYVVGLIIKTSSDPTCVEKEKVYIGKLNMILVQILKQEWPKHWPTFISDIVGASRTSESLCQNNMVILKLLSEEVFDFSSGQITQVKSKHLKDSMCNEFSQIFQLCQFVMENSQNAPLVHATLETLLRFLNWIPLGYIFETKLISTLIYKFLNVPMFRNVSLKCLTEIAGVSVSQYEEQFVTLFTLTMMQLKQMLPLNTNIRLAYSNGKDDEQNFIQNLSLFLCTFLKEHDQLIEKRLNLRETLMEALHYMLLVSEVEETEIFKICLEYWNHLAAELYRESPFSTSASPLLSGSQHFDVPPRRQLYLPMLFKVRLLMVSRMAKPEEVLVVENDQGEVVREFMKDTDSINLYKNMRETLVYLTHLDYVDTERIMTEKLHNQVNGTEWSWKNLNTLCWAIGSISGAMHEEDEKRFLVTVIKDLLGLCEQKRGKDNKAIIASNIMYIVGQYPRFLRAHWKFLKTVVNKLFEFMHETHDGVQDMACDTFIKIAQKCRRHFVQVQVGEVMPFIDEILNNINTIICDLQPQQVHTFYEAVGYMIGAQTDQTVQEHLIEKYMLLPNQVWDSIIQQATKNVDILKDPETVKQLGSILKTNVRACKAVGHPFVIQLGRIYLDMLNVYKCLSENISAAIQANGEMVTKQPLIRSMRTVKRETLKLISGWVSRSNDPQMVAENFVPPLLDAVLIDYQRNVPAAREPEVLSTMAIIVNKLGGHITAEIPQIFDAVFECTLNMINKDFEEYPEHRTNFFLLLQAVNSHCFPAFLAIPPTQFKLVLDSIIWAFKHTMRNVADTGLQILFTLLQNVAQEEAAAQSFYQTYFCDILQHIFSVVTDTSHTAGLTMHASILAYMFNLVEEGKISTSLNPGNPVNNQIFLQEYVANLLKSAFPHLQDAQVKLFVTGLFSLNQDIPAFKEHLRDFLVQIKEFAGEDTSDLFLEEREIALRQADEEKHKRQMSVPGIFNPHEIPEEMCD

Compound	Activity [1]	Activity [2]	Activity [3]	Activity [7]	further results
CCOC(=O)/C=C\n1nnc(-c2ccccc2Cl)n1	Active	Active	inactive		
Cc1ccnc2c1NC(=O)c1cccnc1N2C1CC1					Activity ([4]; HEK-293T): inactive
CCC(=C/[C@H](C)C/C=C/C(C)=C/[C@@H](C)C(=O)[C@@H](C)[C@H](O)[C@@H](C)C/C(C)=C/C(=O)O)/C=C/[C@@H]1OC(=O)C=C[C@@H]1C					Activity [5]: inactive; Activity [6]: inactive
CCOC(=O)/C=C\n1nnc(-c2cccc(Br)c2)n1	Active	Active	inactive		
CCOC(=O)/C=C/n1nnnc1-c1cccc(F)c1		inactive	inactive	inactive	
CCOC(=O)/C=C\n1ncnn1	inactive	inactive	inactive	inactive	
CCOC(=O)/C=C\n1ccc(-c2ccccc2)n1	inactive	inactive	inactive	inactive	
Brc1cccc(-c2nnn[nH]2)c1	inactive	inactive	inactive	inactive	
CCOC(=O)/C=C/n1nnc(-c2cccc(Br)c2)n1	Active		inactive	inactive	
c1ccc(-c2nnn[nH]2)cc1	inactive	inactive	inactive	inactive	
Nc1cc(Cl)ccc1-c1nnn[nH]1	inactive	inactive	inactive	inactive	
CCOC(=O)/C=C\n1cnc(-c2ccccc2N)n1	Active		inactive	inactive	
CCOC(=O)/C=C/n1nnc(-c2cc(Cl)ccc2N)n1	Active	Active	inactive	inactive	
CCOC(=O)/C=C\n1nnnc1-c1cccc(Br)c1	inactive	inactive	inactive	inactive	
CCOC(=O)/C=C\n1nnc(-c2cc(Cl)ccc2N)n1	Active	Active	inactive	Active	
CCOC(=O)/C=C\n1nnnc1-c1cccc(I)c1	inactive	inactive	inactive	inactive	
CCOC(=O)/C=C\n1nnc(-c2ccc(Cl)cc2)n1	Active		inactive	inactive	
CCOC(=O)/C=C/n1ccc(-c2ccccc2)n1	inactive	inactive	inactive	inactive	
CCOC(=O)/C=C\n1nnc(-c2cccc(F)c2)n1	Active	Active	inactive		
CCOC(=O)/C=C/n1nnnc1-c1cccc(I)c1		inactive	inactive	inactive	
CCOC(=O)/C=C\n1cnc(-c2ccccc2)c1	Active		inactive	inactive	
CCOC(=O)/C=C/n1nnc(-c2ccccc2Cl)n1	Active	inactive	inactive	inactive	
CCOC(=O)/C=C/n1nnnc1-c1ccccc1	inactive	inactive	inactive	inactive	

Compound	Activity [1]	Activity [2]	Activity [3]	Activity [7]	further results
CCOC(=O)/C=C/n1nnc(-c2ccc(Cl)cc2)n1	Active	inactive	inactive	inactive	
CCOC(=O)/C=C/n1nnc(-c2cccc(I)c2)n1	Active		inactive	inactive	
CCOC(=O)/C=C/n1nnc(-c2cccc(F)c2)n1	Active	inactive	inactive	inactive	
CCOC(=O)/C=C/n1nnnc1-c1cccc(Br)c1		inactive	inactive	inactive	
Ic1cccc(-c2nnn[nH]2)c1	inactive	inactive	inactive	inactive	
CCOC(=O)/C=C\n1nnnc1-c1ccc(Cl)cc1	Active	inactive	inactive	inactive	
CCOC(=O)/C=C/n1nnc(-c2cccc(Cl)c2)n1	Active		inactive	inactive	Activity [8]: Toxic; Activity [9]: 94%; Activity [10]: Toxic; EC50 ([4]; Human immunodeficiency virus 1, NL4-3, HEK-293T): 0.6 µg/mL (≈ 2.15 µM)
CCOC(=O)/C=C\n1nnnc1-c1cccc(Cl)c1	Active	inactive	inactive	inactive	
CCOC(=O)/C=C\n1nnnc1-c1cccc(F)c1	inactive	inactive	inactive	inactive	
CCOC(=O)/C=C/n1nnnc1-c1cccc(Cl)c1		inactive	inactive	inactive	
Clc1ccccc1-c1nnn[nH]1	inactive	inactive	inactive	inactive	
CCOC(=O)/C=C/n1cnc(-c2ccccc2)c1		inactive	inactive	inactive	
CCOC(=O)/C=C/n1cnc(-c2ccccc2N)n1	inactive	inactive	inactive	inactive	
CCOC(=O)/C=C/n1ncnn1	inactive	inactive	inactive	inactive	
CCOC(=O)/C=C\n1nnnc1-c1ccccc1Cl		inactive	inactive	inactive	
CCOC(=O)/C=C/n1nnnc1-c1ccc(Cl)cc1	inactive	inactive	inactive	inactive	
CCOC(=O)/C=C\n1nnc(-c2ccccc2)n1	Active	inactive	inactive	inactive	
Clc1ccc(-c2nnn[nH]2)cc1	inactive	inactive	inactive	inactive	
CCOC(=O)/C=C/n1ccnc1-c1ccccc1	inactive	inactive	inactive	inactive	
CCOC(=O)C=Cn1ccnc1-c1ccccc1	inactive	inactive	inactive	inactive	
Fc1cccc(-c2nnn[nH]2)c1	inactive	inactive	inactive	inactive	
CCOC(=O)/C=C/n1nnc(-c2ccccc2)n1			inactive	inactive	
CCOC(=O)/C=C\n1nnc(-c2cccc(I)c2)n1	Active	Active	inactive		
